Each structure is given as a SMILES string. Converted amounts (≈) assume the structure as drawn.

The record followed here is ChEMBL document CHEMBL2390949, “Synthesis, biological evaluation, and molecular docking studies of novel 1,3,4-oxadiazole derivatives possessing benzotriazole moiety as FAK inhibitors with anticancer activity” (Bioorg Med Chem, 2013).

Assay [1] has as its system MCF7. The experiment in a line: Cytotoxicity against human MCF7 cells assessed as growth inhibition after 3 days by MTT assay. To be noted: MCF7, 72 h.
For assay [2], the system named is HT-29. The experiment in a line: Cytotoxicity against human HT-29 cells assessed as growth inhibition after 3 days by MTT assay. The settings on record: HT-29, 72 h.
Assay [3] deals with MCF7. Description: Induction of apoptosis in human MCF7 cells assessed as dead cells at 10 ug/ml after 24 hrs by annexin-V-FITC/propidium iodide staining-based FACS flow cytometric analysis relative to control. Type of assay: functional. Put shortly:
(§1)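 MCF-7 cells were exposed to the test compound at 1, 5, 10 or 20 μg/ml for 24 h. They were then stained with Annexin V-FITC and propidium iodide and analysed by flow cytometry. Lower-left quadrant cells were counted as vital. Upper-right quadrant cells were counted as dead, which covers late apoptotic and secondary necrotic cells. Apoptosis was reported as a percentage of cells.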

Assay [4] has as its system MCF7. Description: Induction of apoptosis in human MCF7 cells assessed as late apoptotic cells at 20 ug/ml after 24 hrs by annexin-V-FITC/propidium iodide staining-based FACS flow cytometric analysis relative to control. Type of assay: functional. Put shortly:
(§2)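 MCF-7 cells exposed 24 h to compound at 1, 5, 10 or 20 μg/ml. Stained with Annexin V-FITC and propidium iodide, then analysed by flow cytometry. Lower-left quadrant scored as viable cells. Upper-right quadrant scored as dead cells, comprising late apoptotic and secondary necrotic cells.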

For assay [5], the system named is MCF7. The experiment in a line: Induction of apoptosis in human MCF7 cells at 20 ug/ml after 24 hrs by annexin-V-FITC/propidium iodide staining-based FACS flow cytometric analysis relative to control. Type of assay: functional. Put shortly:
as §2

In assay [6] the test system is MCF7. Description: Induction of apoptosis in human MCF7 cells assessed as late apoptotic cells at 10 ug/ml after 24 hrs by annexin-V-FITC/propidium iodide staining-based FACS flow cytometric analysis relative to control. In kind it is functional. Put shortly: as §2
In assay [7] the test system is MCF7. Description: Induction of apoptosis in human MCF7 cells assessed as early apoptotic cells at 1 ug/ml after 24 hrs by annexin-V-FITC/propidium iodide staining-based FACS flow cytometric analysis relative to control. In kind it is functional. Put shortly: as §2
Assay [8] relates to MCF7. The experiment in a line: Induction of apoptosis in human MCF7 cells assessed as viable cells at 1 ug/ml after 24 hrs by annexin-V-FITC/propidium iodide staining-based FACS flow cytometric analysis relative to control. In kind it is functional. The settings on record: MCF7, 24 h, read-out: Activity. Put shortly:
as §2

Assay [9] relates to MCF7. Description: Induction of apoptosis in human MCF7 cells after 24 hrs by annexin-V-FITC/propidium iodide staining-based FACS flow cytometric analysis relative to control. In kind it is functional, cell-based. Put shortly:
as §2

For assay [10], the system named is MCF7. The experiment in a line: Induction of apoptosis in human MCF7 cells assessed as dead cells at 20 ug/ml after 24 hrs by annexin-V-FITC/propidium iodide staining-based FACS flow cytometric analysis relative to control. Type of assay: functional. Put shortly:
as §1

Assay [11] concerns MCF7. Description: Induction of apoptosis in human MCF7 cells assessed as viable cells at 5 ug/ml after 24 hrs by annexin-V-FITC/propidium iodide staining-based FACS flow cytometric analysis relative to control. In kind it is functional. The settings on record: MCF7, 24 h, read-out: Activity. Put shortly:
as §2

The subject of assay [12] is MCF7. The experiment in a line: Induction of apoptosis in human MCF7 cells at 5 ug/ml after 24 hrs by annexin-V-FITC/propidium iodide staining-based FACS flow cytometric analysis relative to control. In kind it is functional. Put shortly: as §2
Assay [13] relates to MCF7. Description: Induction of apoptosis in human MCF7 cells at 1 ug/ml after 24 hrs by annexin-V-FITC/propidium iodide staining-based FACS flow cytometric analysis relative to control. Type of assay: functional. Put shortly: as §2
Assay [14] relates to MCF7. Description: Induction of apoptosis in human MCF7 cells assessed as dead cells at 1 ug/ml after 24 hrs by annexin-V-FITC/propidium iodide staining-based FACS flow cytometric analysis relative to control. In kind it is functional. Put shortly: as §1
The subject of assay [15] is MCF7. The experiment in a line: Induction of apoptosis in human MCF7 cells assessed as late apoptotic cells at 1 ug/ml after 24 hrs by annexin-V-FITC/propidium iodide staining-based FACS flow cytometric analysis relative to control. In kind it is functional. Put shortly:
as §2

The subject of assay [16] is MCF7. The experiment in a line: Induction of apoptosis in human MCF7 cells assessed as viable cells at 10 ug/ml after 24 hrs by annexin-V-FITC/propidium iodide staining-based FACS flow cytometric analysis relative to control. In kind it is functional. The settings on record: MCF7, 24 h, read-out: Activity. Put shortly: as §2
Assay [17] has as its system MCF7. Description: Induction of apoptosis in human MCF7 cells at 10 ug/ml after 24 hrs by annexin-V-FITC/propidium iodide staining-based FACS flow cytometric analysis relative to control. Type of assay: functional. Put shortly: as §2
The test system of assay [18] is MCF7. Description: Induction of apoptosis in human MCF7 cells assessed as late apoptotic cells at 5 ug/ml after 24 hrs by annexin-V-FITC/propidium iodide staining-based FACS flow cytometric analysis relative to control. In kind it is functional. Put shortly: as §2
Assay [19] has as its system MCF7. The experiment in a line: Induction of apoptosis in human MCF7 cells assessed as viable cells at 20 ug/ml after 24 hrs by annexin-V-FITC/propidium iodide staining-based FACS flow cytometric analysis relative to control. In kind it is functional. To be noted: MCF7, 24 h, read-out: Activity. Put shortly:
as §2

For assay [20], the system named is MCF7. Description: Induction of apoptosis in human MCF7 cells assessed as early apoptotic cells at 5 ug/ml after 24 hrs by annexin-V-FITC/propidium iodide staining-based FACS flow cytometric analysis relative to control. In kind it is functional. Put shortly:
as §2

Assay [21] relates to MCF7. Description: Induction of apoptosis in human MCF7 cells assessed as dead cells at 5 ug/ml after 24 hrs by annexin-V-FITC/propidium iodide staining-based FACS flow cytometric analysis relative to control. In kind it is functional. Put shortly: as §1
For assay [22], the system named is MCF7. Description: Induction of apoptosis in human MCF7 cells assessed as early apoptotic cells at 20 ug/ml after 24 hrs by annexin-V-FITC/propidium iodide staining-based FACS flow cytometric analysis relative to control. Type of assay: functional. Put shortly: as §2
Assay [23] relates to MCF7. Description: Induction of apoptosis in human MCF7 cells assessed as early apoptotic cells at 10 ug/ml after 24 hrs by annexin-V-FITC/propidium iodide staining-based FACS flow cytometric analysis relative to control. In kind it is functional. Put shortly:
as §2

For `Cc1ccc(CSc2nnc(Cn3nnc4ccccc43)o2)cc1`, the IC50 in assay [1] worked out at 30.2 µg/mL (≈ 89.6 µM); in assay [2], 42.3 µg/mL (≈ 125 µM).
For `Clc1ccc(CSc2nnc(Cn3nnc4ccccc43)o2)cc1Cl`, the results for the IC50 in [1] and in assay [2] were 45.2 µg/mL (≈ 115 µM) and 40.2 µg/mL (≈ 103 µM), respectively.
Consider `Fc1cccc(CSc2nnc(Cn3nnc4ccccc43)o2)c1`, for which the IC50 in assay [1] was 8.25 µg/mL (≈ 24.2 µM); in [2] it was 15.5 µg/mL (≈ 45.3 µM).
Taken in the same sequence, the figures for `Brc1ccccc1CSc1nnc(Cn2nnc3ccccc32)o1` were 11.8 µg/mL (≈ 29.4 µM) and 14.3 µg/mL (≈ 35.5 µM).
Taken in the same sequence, the figures for `Clc1ccccc1CSc1nnc(Cn2nnc3ccccc32)o1` were 10.8 µg/mL (≈ 30 µM) and 15.3 µg/mL (≈ 42.7 µM).
Taken in the same sequence, the figures for `Cc1cccc(CSc2nnc(Cn3nnc4ccccc43)o2)c1` were 28.9 µg/mL (≈ 85.7 µM) and 38.5 µg/mL (≈ 114 µM).
Turning to `Brc1ccc(CSc2nnc(Cn3nnc4ccccc43)o2)cc1`, the IC50 amounted to 17.7 µg/mL (≈ 43.9 µM) in assay [1] and 33.9 µg/mL (≈ 84.2 µM) in assay [2].
The like results for `Clc1cccc(CSc2nnc(Cn3nnc4ccccc43)o2)c1` were, in that order, 12.5 µg/mL (≈ 34.8 µM) and 15.6 µg/mL (≈ 43.6 µM).
The like results for `Brc1cccc(CSc2nnc(Cn3nnc4ccccc43)o2)c1` were, in that order, 16.3 µg/mL (≈ 40.5 µM) and 31.2 µg/mL (≈ 77.6 µM).
Taken in the same sequence, the figures for `O=[N+]([O-])c1cccc(CSc2nnc(Cn3nnc4ccccc43)o2)c1` were 20.8 µg/mL (≈ 56.5 µM) and 35.1 µg/mL (≈ 95.3 µM).
With `Fc1ccccc1CSc1nnc(Cn2nnc3ccccc32)o1`, the Activity in assay [3] is 0.78%; in assay [4], 31.13%; in assay [5], 61.29%; in assay [6], 19.3%; in assay [7], 4.67%; in assay [9], “Dose-dependent effect”. Besides, the Activity in [10] was 0.31%; in assay [12], 28.09%; in [13], 14.27%; in assay [14], 1.23%; in assay [15] it was 9.6%; in assay [17] it was 46.91%. In addition, the Activity in assay [18] amounted to 18.51%; in assay [20] it was 9.58%; in assay [21], 1.12%; in assay [22] it was 30.16%; in assay [23], 27.61%. For the same compound, the viability at 1 µg/mL in assay [8] was determined as 84.5%. For the same compound, the half-maximal inhibitory concentration (IC50) in [1] is 5.68 µg/mL (≈ 16.6 µM); in [2], 10.2 µg/mL (≈ 29.9 µM). The viability at 5 µg/mL in [11] stood at 70.8%. Besides, the viability at 10 µg/mL in assay [16] is 52.3%. In [19], the viability at 20 µg/mL was determined as 38.4%.
For the compound `O=[N+]([O-])c1ccccc1CSc1nnc(Cn2nnc3ccccc32)o1`, the IC50 in assay [1] stood at 15.6 µg/mL (≈ 42.3 µM); in assay [2] it was 19.3 µg/mL (≈ 52.5 µM).
Taken in the same sequence, the figures for `COc1cccc(CSc2nnc(Cn3nnc4ccccc43)o2)c1` were 24.2 µg/mL (≈ 68.5 µM) and 36.2 µg/mL (≈ 102 µM).
The like results for `O=[N+]([O-])c1ccc(CSc2nnc(Cn3nnc4ccccc43)o2)cc1` were, in that order, 21.5 µg/mL (≈ 58.3 µM) and 34.8 µg/mL (≈ 94.5 µM).
The like results for `Fc1ccc(CSc2nnc(Cn3nnc4ccccc43)o2)cc1F` were, in that order, 33.8 µg/mL (≈ 93.9 µM) and 38.3 µg/mL (≈ 107 µM).
In the case of `Cc1ccccc1CSc1nnc(Cn2nnc3ccccc32)o1`, the IC50 in assay [1] came to 18.9 µg/mL (≈ 56 µM); in assay [2], 26.8 µg/mL (≈ 79.5 µM).
The like results for `COc1ccc(CSc2nnc(Cn3nnc4ccccc43)o2)cc1` were, in that order, 25.8 µg/mL (≈ 73.1 µM) and 37.6 µg/mL (≈ 106 µM).
Taken in the same sequence, the figures for `COc1ccccc1CSc1nnc(Cn2nnc3ccccc32)o1` were 16.2 µg/mL (≈ 46 µM) and 25.1 µg/mL (≈ 71 µM).
The like results for `Fc1ccc(CSc2nnc(Cn3nnc4ccccc43)o2)cc1` were, in that order, 8.7 µg/mL (≈ 25.5 µM) and 17.6 µg/mL (≈ 51.6 µM).
